By GI50 is commonly meant the concentration giving 50% growth inhibition. Higher therefore signals less potent growth inhibition.

Bounds are passed on as bounds.

This note sets out measurements from ChEMBL document CHEMBL1240409, “Design, synthesis and evaluation of (E)-alpha-benzylthio chalcones as novel inhibitors of BCR-ABL kinase” (Bioorg Med Chem, 2010).

The subject of one experiment is K562. Put plainly: Growth inhibition of human K562 cells expressing p210Bcr/Abl after 96 hrs by trypan blue exclusion assay. It is filed as functional, cell-based. To be noted: K562, 96 h. Put shortly:
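K562 cells were kept in RPMI with 10% FBS and penicillin–streptomycin at 37 °C under 5% CO2. Cells were seeded at 1 × 10^5 cells/mL with a range of compound concentrations, using DMSO as the negative control. After 96 h, viability was counted by Trypan blue exclusion and expressed as percent of DMSO control to derive GI50.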

For the next experiment, the system named is DU-145. Briefly: Growth inhibition of human DU145 cells after 96 hrs by trypan blue exclusion assay. It is filed as functional. To be noted: DU-145, 96 h.

Consider `O=C(/C(=C\c1ccc(O)c(Br)c1)Sc1ccc(Br)cc1)c1c(F)c(F)c(F)c(F)c1F`, for which the GI50 in the experiment with K562 and in the experiment on DU-145 was 1 µM throughout.

For `COc1cc(/C=C(/SCc2ccc(Br)cc2)C(=O)c2ccc(Br)cc2)cc([N+](=O)[O-])c1O`, the GI50 with K562 and with DU-145 was 25 µM throughout.

As to `O=C(/C(=C\c1ccc(F)cc1F)Sc1ccc(Br)cc1)c1ccc(Br)cc1`, the GI50 in the experiment with K562 and in the experiment with DU-145 was 1 µM throughout.

For `CCOc1ccc(/C=C(\C(=O)c2ccc(Br)cc2)S(=O)(=O)c2ccc(Br)cc2)c(OCC)c1`, the GI50 in the experiment with K562 is 1 µM; with DU-145 it was 10 µM.

As for `O=C(O)c1ccc(/C=C(/SCc2ccc(Cl)cc2)C(=O)c2ccc(C(=O)O)cc2)cc1`, the GI50 in the experiment on K562 and in the experiment on DU-145 was > 100 µM throughout.

With `Nc1c(Br)cc(Br)cc1/C=C(\C(=O)c1ccc(Br)cc1)S(=O)(=O)c1ccc(Br)cc1`, the GI50 with K562 and in the experiment with DU-145 was 25 µM each time.

Turning to `O=C(/C(=C\c1ccc(O)c([N+](=O)[O-])c1)S(=O)(=O)c1ccc(I)cc1)c1ccc(Br)cc1`, the GI50 in the experiment on K562 and with DU-145 was 25 µM each time.

For the compound `Cc1ccc(S(=O)(=O)/C(=C/c2c(F)c(F)c(F)c(F)c2F)C(=O)c2ccc(Cl)cc2)cc1`, the figures for the GI50 in the experiment on K562 and in the experiment on DU-145 were 50 µM and > 100 µM, respectively.

As to `COc1ccc(/C=C(\C(=O)c2ccc(Br)cc2)S(=O)(=O)c2ccc(Br)cc2)c(OC)c1`, the GI50 with K562 and in the experiment with DU-145 was 8 µM in each case.

For the compound `CSc1ccc(/C=C(/SCc2ccc(C)cc2)C(=O)c2ccc(Br)cc2)cc1`, the GI50 in the experiment on K562 is 10 µM; in the experiment with DU-145, > 100 µM.

Regarding `CCOc1ccc(/C=C(\C(=O)c2ccc(Br)cc2)S(=O)(=O)c2ccc(C)cc2)cc1OC`, the GI50 in the experiment on K562 and in the experiment on DU-145 was 1 µM throughout.

For the compound `O=C(/C(=C\c1ccccc1OCc1ccccc1)S(=O)(=O)Cc1ccc(Cl)cc1)c1ccc(Br)cc1`, the GI50 was found to be 1 µM with K562 and 10 µM in the experiment with DU-145.

On to `O=C(/C(=C\c1ccc(Br)cc1)SCc1ccc(Cl)cc1)c1ccc(Cl)cc1`, for which the GI50 in the experiment with K562 and in the experiment with DU-145 was 1 µM each time.

Regarding `CCOc1ccc(/C=C(/SCc2ccc(F)cc2)C(=O)c2ccc(Cl)cc2)cc1OC`, the GI50 in the experiment with K562 and in the experiment with DU-145 was 1 µM throughout.

On to `Cc1ccc(CS(=O)(=O)/C(=C/c2c[nH]c3ccccc23)C(=O)c2ccc(Cl)cc2)cc1`, for which the GI50 is > 100 µM in the experiment with K562 and 25 µM in the experiment with DU-145.

On to `Cc1ccc(S/C(=C/c2cnc3ccccc3c2)C(=O)c2ccc(Cl)cc2)cc1`, for which the GI50 with K562 and in the experiment on DU-145 was > 100 µM each time.

For `Cc1ccc(/C=C(\C(=O)c2ccc(Br)cc2)S(=O)(=O)Cc2ccc(F)cc2)s1`, the GI50 in the experiment on K562 and with DU-145 was 1 µM in each case.

In the case of `O=C(/C(=C\c1ccc(Br)cc1)Sc1ccc(Br)cc1)c1ccc(Br)cc1`, the figures for the concentration for 50% growth inhibition (GI50) in the experiment with K562 and in the experiment with DU-145 were 2.5 µM and 1 µM, respectively.

As for `Cc1ccc(CS(=O)(=O)/C(=C/c2c(O)cc(O)cc2O)C(=O)c2ccc(Cl)cc2)cc1`, the concentration for 50% growth inhibition (GI50) in the experiment with K562 and with DU-145 was > 100 µM in each case.

As to `Cc1ccc(CS/C(=C/c2ccc(F)c([N+](=O)[O-])c2)C(=O)c2ccc(Cl)c([N+](=O)[O-])c2)cc1`, the figures for the GI50 in the experiment on K562 and in the experiment with DU-145 were < 1 µM and 1 µM, respectively.

Turning to `O=C(C(=Cc1ccc(I)cc1)S(=O)(=O)Cc1ccc(I)cc1)c1ccc(I)cc1`, the 50% growth inhibitory concentration (GI50) was > 50 µM in the experiment with K562 and 50 µM in the experiment on DU-145.

Turning to `CN(C)c1ccc(/C=C(/Sc2ccc(Br)cc2)C(=O)c2ccc(Cl)cc2)cc1`, the concentration for 50% growth inhibition (GI50) with K562 and in the experiment on DU-145 was > 100 µM in each case.

In the case of `Cc1ccc(S/C(=C/c2c[nH]c3ccccc23)C(=O)c2ccc(Br)cc2)cc1`, the GI50 in the experiment on K562 and with DU-145 was 10 µM throughout.

As for `CN(C)c1ccc(/C=C(/SCc2ccc(F)cc2)C(=O)c2ccc(Cl)cc2)cc1`, the GI50 in the experiment with K562 was determined as 1 µM; in the experiment on DU-145, 50 µM.

For the compound `O=C(/C(=C\c1ccc(O)cc1)SCc1ccc(F)cc1)c1ccc(Cl)cc1`, the GI50 was 10 µM in the experiment with K562 and 25 µM with DU-145.

Take `O=C(/C(=C\c1ccc(O)c([N+](=O)[O-])c1)S(=O)(=O)Cc1ccc(Br)cc1)c1c(F)c(F)c(F)c(F)c1F`: the GI50 with K562 and with DU-145 was 50 µM in each case.

As to `O=C(/C(=C\c1ccccc1OCc1ccccc1)SCc1ccc(Cl)c(Cl)c1)c1ccc(Cl)cc1`, the GI50 with K562 and in the experiment with DU-145 was 10 µM in each case.

With `O=C(/C(=C\c1ccc(O)c([N+](=O)[O-])c1)S(=O)(=O)c1ccc(I)cc1)c1ccc(I)cc1`, the GI50 with K562 and in the experiment with DU-145 was 25 µM throughout.

For the compound `Cc1ccsc1/C=C(/SCc1ccc(Cl)cc1)C(=O)c1ccc(Cl)cc1`, the GI50 in the experiment on K562 and in the experiment with DU-145 was 50 µM in each case.

For the compound `Cc1ccc(CS(=O)(=O)/C(=C/c2cccc(Cl)c2Cl)C(=O)c2ccc(Cl)cc2)cc1`, the GI50 in the experiment on K562 and with DU-145 was 1 µM each time.

Turning to `COc1ccc(OC)c(/C=C(/SCc2ccc(Cl)c(Cl)c2)C(=O)c2ccc(Cl)cc2)c1`, the GI50 in the experiment with K562 and in the experiment with DU-145 was 10 µM each time.

Regarding `O=C(/C(=C\c1ccc(Cl)cc1Cl)S(=O)(=O)c1ccc(Br)cc1)c1ccc(Cl)cc1`, the GI50 with K562 amounted to 25 µM; with DU-145 it was 50 µM.

As to `COc1ccc2[nH]cc(/C=C(/Sc3ccc(Br)cc3)C(=O)c3ccc(Br)cc3)c2c1`, the concentration for 50% growth inhibition (GI50) with K562 and with DU-145 was 10 µM in each case.

On to `Cc1ccc(CS/C(=C/c2cc(Cl)cc(Cl)c2)C(=O)c2ccc(Cl)cc2)cc1`, for which the GI50 with K562 and in the experiment with DU-145 was 10 µM each time.

For `Cc1ccsc1/C=C(/SCc1ccc(Cl)c(Cl)c1)C(=O)c1ccc(Cl)cc1`, the GI50 in the experiment with K562 and in the experiment with DU-145 was 50 µM in each case.

Consider `O=C(/C(=C\c1ccccc1F)S(=O)(=O)c1ccc(Br)cc1)c1ccc(Cl)cc1`, for which the GI50 in the experiment on K562 and with DU-145 was 25 µM each time.

Regarding `Cc1ccc(CS(=O)(=O)/C(=C/c2ccc(C)s2)C(=O)c2ccc(Cl)cc2)cc1`, the GI50 with K562 and with DU-145 was 25 µM throughout.

Turning to `O=C(/C(=C\c1ccc([N+](=O)[O-])c(O)c1)SCc1ccc(Br)cc1)c1c(F)c(F)c(F)c(F)c1F`, the GI50 in the experiment on K562 stood at 1 µM; in the experiment on DU-145, 10 µM.

Consider `COc1cc(OC)c(/C=C(/SCc2ccc(F)cc2)C(=O)c2ccc(Br)cc2)c(OC)c1`, for which the GI50 in the experiment on K562 and in the experiment on DU-145 was 1 µM in each case.

Consider `COc1cc(OC)c(/C=C(\C(=O)c2ccc(Cl)cc2)S(=O)(=O)c2ccc(C)cc2)c(OC)c1`, for which the results for the GI50 with K562 and in the experiment with DU-145 were 10 µM and 25 µM, respectively.

Take `O=C(/C(=C\c1cccc(Cl)c1Cl)SCc1ccc(Cl)cc1)c1ccc(Br)cc1`: the GI50 in the experiment on K562 and with DU-145 was 10 µM in each case.

For the compound `CN(C)c1ccc(/C=C(/SCc2ccccc2Cl)C(=O)c2ccc(Cl)cc2)cc1`, the values for the GI50 in the experiment on K562 and in the experiment with DU-145 were 50 µM and > 100 µM, respectively.

`Cc1ccc(CS/C(=C/c2ccccc2Br)C(=O)c2ccc(Cl)cc2)cc1`: the GI50 in the experiment with K562 and in the experiment with DU-145 was 10 µM in each case.

Take `CSc1ccc(/C=C(/Sc2ccc(C)cc2)C(=O)c2ccc(Br)cc2)cc1`: the GI50 in the experiment with K562 was found to be 1 µM; in the experiment on DU-145, 50 µM.

As for `O=C(/C(=C\c1ccc([N+](=O)[O-])c(O)c1)SCc1ccc(Br)cc1)c1ccc([N+](=O)[O-])c(Cl)c1`, the GI50 in the experiment with K562 and in the experiment with DU-145 was 1 µM throughout.

On to `O=C(/C(=C\c1ccc(O)cc1O)SCc1cccc(Cl)c1)c1ccc(Br)cc1`, for which the 50% growth inhibitory concentration (GI50) in the experiment with K562 was 25 µM; in the experiment with DU-145, 50 µM.

In the case of `Cc1ccsc1/C=C(\C(=O)c1ccc([N+](=O)[O-])cc1)S(=O)(=O)Cc1ccc(Cl)cc1`, the GI50 in the experiment on K562 and with DU-145 was 1 µM throughout.

Take `Cc1ccc(S(=O)(=O)/C(=C/c2ccc(F)cc2F)C(=O)c2ccc(Br)cc2)cc1`: the concentration for 50% growth inhibition (GI50) with K562 and in the experiment on DU-145 was > 100 µM in each case.

In the case of `CN(C)c1ccc(/C=C(\C(=O)c2ccc(Br)cc2)S(=O)(=O)Cc2ccc(F)cc2)cc1`, the GI50 with K562 and in the experiment with DU-145 was 50 µM each time.

Turning to `Nc1ccc(/C=C(/SCc2ccc(F)cc2)C(=O)c2ccc(C(=O)O)cc2)cc1[N+](=O)[O-]`, the GI50 with K562 and in the experiment with DU-145 was 10 µM in each case.

For `Cc1ccc(CS/C(=C/c2ccc(F)cc2C(F)(F)F)C(=O)c2ccc(Cl)cc2)cc1`, the GI50 with K562 and in the experiment on DU-145 was 50 µM in each case.

Regarding `Cc1ccc(CS/C(=C/c2ccccc2OCc2ccccc2)C(=O)c2ccc(Cl)cc2)cc1`, the GI50 with K562 and in the experiment on DU-145 was 1 µM in each case.

On to `Cc1ccc(S/C(=C/c2c(F)c(F)c(F)c(F)c2F)C(=O)c2ccc(Cl)cc2)cc1`, for which the concentration for 50% growth inhibition (GI50) in the experiment with K562 and in the experiment with DU-145 was 25 µM in each case.

Regarding `COc1ccccc1/C=C(/SCc1ccc(C)cc1)C(=O)c1ccc(Cl)cc1`, the GI50 with K562 and with DU-145 was 10 µM throughout.

Consider `O=C(/C(=C\c1ccc(Cl)cc1)SCc1ccc(Cl)cc1)c1ccc(Br)cc1`, for which the GI50 is 1 µM in the experiment with K562 and 10 µM with DU-145.

Turning to `O=C(/C(=C\c1c[nH]c2ccccc12)S(=O)(=O)Cc1ccc(F)cc1)c1ccc(Cl)cc1`, the GI50 with K562 and with DU-145 was 50 µM throughout.

Regarding `Cc1ccc(CS(=O)(=O)/C(=C/c2sccc2C)C(=O)c2ccc(Cl)cc2)cc1`, the GI50 in the experiment on K562 and with DU-145 was 25 µM throughout.

As for `COc1ccccc1/C=C(\C(=O)c1ccc([N+](=O)[O-])cc1)S(=O)(=O)Cc1ccc(Cl)cc1`, the GI50 in the experiment on K562 and in the experiment on DU-145 was 10 µM throughout.

Consider `CSc1ccc(/C=C(\C(=O)c2ccc(Br)cc2)S(=O)(=O)Cc2ccc(C)cc2)cc1`, for which the GI50 in the experiment on K562 and in the experiment with DU-145 was 10 µM throughout.

Consider `O=C(/C(=C\c1ccc(I)cc1)S(=O)(=O)c1ccc(Br)cc1)c1ccc(Br)cc1`, for which the GI50 with K562 was 9 µM; in the experiment on DU-145, 1 µM.

Consider `Cc1ccc(S(=O)(=O)/C(=C/c2ccc(N(C)C)cc2)C(=O)c2ccc(Br)cc2)cc1`, for which the GI50 in the experiment with K562 was > 100 µM; in the experiment with DU-145, 50 µM.
